Measurements from ChEMBL document CHEMBL1149252, “Synthesis and structure-activity relationships of 4-alkynyloxy phenyl sulfanyl, sulfinyl, and sulfonyl alkyl hydroxamates as tumor necrosis factor-alpha converting enzyme and matrix metalloproteinase inhibitors” (J Med Chem, 2004).
Activity calls are given as the source filed them. The calls are words filed in the database; no cut-off is given here.

What was measured:
[1] = target: T1, Matrix metalloproteinase-9 (Homo sapiens, UniProt P14780)
[2] = target: T2, Collagenase 3 (Homo sapiens, UniProt P45452)
[3] = target: T3, Interstitial collagenase (Homo sapiens, UniProt P03956)
T3 sequence (P03956 whole entry): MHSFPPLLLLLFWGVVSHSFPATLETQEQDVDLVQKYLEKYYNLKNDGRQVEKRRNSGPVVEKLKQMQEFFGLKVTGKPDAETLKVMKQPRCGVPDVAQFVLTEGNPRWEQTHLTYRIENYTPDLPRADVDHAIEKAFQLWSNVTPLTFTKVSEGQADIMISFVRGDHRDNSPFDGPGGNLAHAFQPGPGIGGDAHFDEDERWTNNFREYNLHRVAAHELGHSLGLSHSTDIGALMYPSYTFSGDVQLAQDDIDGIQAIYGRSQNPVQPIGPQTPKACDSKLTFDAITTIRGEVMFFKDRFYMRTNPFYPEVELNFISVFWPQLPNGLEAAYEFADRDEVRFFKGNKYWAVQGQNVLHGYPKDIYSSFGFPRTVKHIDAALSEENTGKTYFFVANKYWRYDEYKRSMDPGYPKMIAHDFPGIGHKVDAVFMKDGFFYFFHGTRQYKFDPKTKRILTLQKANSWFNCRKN

[4] = test system: THP-1; assay: Inhibition of LPS-stimulated TNFalpha production in human THP1 cells at 3 uM by ELISA; format: functional
[5] = target: T4, Disintegrin and metalloproteinase domain-containing protein 17 (Homo sapiens, UniProt P78536)
T4 sequence (P78536 whole entry, the tested form may be a part): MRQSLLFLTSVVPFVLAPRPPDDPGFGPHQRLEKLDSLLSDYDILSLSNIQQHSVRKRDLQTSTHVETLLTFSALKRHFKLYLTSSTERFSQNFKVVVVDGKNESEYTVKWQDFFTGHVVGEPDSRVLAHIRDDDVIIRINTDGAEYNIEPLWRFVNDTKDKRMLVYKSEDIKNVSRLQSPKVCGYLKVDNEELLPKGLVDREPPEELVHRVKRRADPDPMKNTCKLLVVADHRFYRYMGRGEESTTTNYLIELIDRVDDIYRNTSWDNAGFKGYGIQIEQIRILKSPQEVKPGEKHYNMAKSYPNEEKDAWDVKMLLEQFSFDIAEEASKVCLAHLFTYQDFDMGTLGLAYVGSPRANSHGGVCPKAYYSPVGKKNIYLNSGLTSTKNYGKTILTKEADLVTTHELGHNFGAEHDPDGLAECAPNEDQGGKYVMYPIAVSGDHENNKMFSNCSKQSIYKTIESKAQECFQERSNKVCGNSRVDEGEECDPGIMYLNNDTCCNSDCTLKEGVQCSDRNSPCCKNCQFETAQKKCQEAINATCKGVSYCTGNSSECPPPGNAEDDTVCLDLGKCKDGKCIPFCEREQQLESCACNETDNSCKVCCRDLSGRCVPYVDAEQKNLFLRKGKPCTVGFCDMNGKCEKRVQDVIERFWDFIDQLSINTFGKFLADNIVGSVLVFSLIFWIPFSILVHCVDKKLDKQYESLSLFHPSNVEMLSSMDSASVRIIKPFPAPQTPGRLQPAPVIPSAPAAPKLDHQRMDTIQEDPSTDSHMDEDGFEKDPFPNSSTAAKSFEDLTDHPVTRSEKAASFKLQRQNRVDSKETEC

[6] = target: T3, Interstitial collagenase; assay: Inhibition of MMP1 at 10 uM
Procedure, shortened: (§1)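 Cell-free assay on isolated enzyme (MMP-1, MMP-9, MMP-13 or TACE). Percent inhibition was read at a single 10 μM inhibitor concentration, with samples run in triplicate and the mean reported. Full dose-response curves were generated only where inhibition at 10 μM reached 60%.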

[7] = target: T1, Matrix metalloproteinase-9; assay: Inhibition of MMP9 at 10 uM
Procedure, shortened: as §1

[8] = target: T2, Collagenase 3; assay: Inhibition of MMP13 at 10 uM
Procedure, shortened: as §1

[9] = target: T4, Disintegrin and metalloproteinase domain-containing protein 17; assay: Inhibition of TACE at 10 uM
Procedure, shortened: as §1

[10] = test system: Mus musculus; assay: Inhibition of LPS-stimulated TNFalpha production in mouse model at 100 mg/kg, po at 12 hrs; format: functional
[11] = test system: Mus musculus; assay: Inhibition of LPS-stimulated TNFalpha production in mouse model at 10 mg/kg, po; format: functional, organism-based; set-up: dose 10 mg/kg
Procedure, shortened: (§2)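 Mice received the compound orally. LPS was injected 30 min after dosing. Blood was drawn 1 h after LPS, and serum TNF-α was measured by ELISA. Results are expressed as % inhibition of LPS-induced TNF-α.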

[12] = test system: Mus musculus; assay: Inhibition of LPS-stimulated TNFalpha production in mouse model at 100 mg/kg, po at 1 hrs; format: functional
Procedure, shortened: as §2

[13] = test system: Mus musculus; assay: Inhibition of LPS-stimulated TNFalpha production in mouse model at 10 mg/kg, po at 1 hrs; format: functional
Procedure, shortened: as §2

[14] = test system: Mus musculus; assay: Inhibition of LPS-stimulated TNFalpha production in mouse model at 10 mg/kg, po at 12 hrs; format: functional, organism-based; set-up: dose 10 mg/kg

T1 sequence (P14780 whole entry): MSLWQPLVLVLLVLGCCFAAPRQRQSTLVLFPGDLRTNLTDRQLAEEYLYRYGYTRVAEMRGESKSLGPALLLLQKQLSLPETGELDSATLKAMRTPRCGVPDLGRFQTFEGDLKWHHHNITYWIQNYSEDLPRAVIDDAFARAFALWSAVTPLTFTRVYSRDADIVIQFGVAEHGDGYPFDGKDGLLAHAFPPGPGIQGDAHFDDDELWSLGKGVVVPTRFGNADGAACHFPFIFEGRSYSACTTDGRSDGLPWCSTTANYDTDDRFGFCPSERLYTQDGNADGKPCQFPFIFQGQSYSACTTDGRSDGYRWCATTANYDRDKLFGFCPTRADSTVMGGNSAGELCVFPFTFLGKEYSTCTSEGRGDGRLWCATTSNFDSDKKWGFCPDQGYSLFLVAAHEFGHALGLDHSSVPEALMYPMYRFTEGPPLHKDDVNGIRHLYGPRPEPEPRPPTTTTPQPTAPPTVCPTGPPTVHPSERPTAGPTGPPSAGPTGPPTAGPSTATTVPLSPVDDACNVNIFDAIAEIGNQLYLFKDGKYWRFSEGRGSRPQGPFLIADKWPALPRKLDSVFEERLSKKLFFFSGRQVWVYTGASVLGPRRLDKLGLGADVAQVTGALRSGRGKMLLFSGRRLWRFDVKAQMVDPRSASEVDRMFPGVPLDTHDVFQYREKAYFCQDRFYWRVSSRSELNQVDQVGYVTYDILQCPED

SMILES	IC50 [1] [µM]	IC50 [2] [µM]	IC50 [3] [µM]	inhibition at 3 µM [4] [%]	IC50 [5] [µM]	other results
CC#CCOc1ccc(S(=O)(=O)C(C(=O)NO)C2CCN(C(=O)c3ccccc3)CC2)cc1 (configuration not stated)	> 10	> 10	> 10	28	0.233	–
CC#CCOc1ccc(S(=O)(=O)C(C(=O)NO)C2CCCCC2)cc1 (configuration not stated)	> 10	–	> 10	–	–	–
CC#CCOc1ccc(S(=O)(=O)C2(C(=O)NO)CCN(CC)CC2)cc1	–	–	–	35	0.08	inhibition [6]: 44%; inhibition [7]: 31%
CC#CCOc1ccc([S+]([O-])C(C(=O)NO)c2ccccc2)cc1 (single isomer, unassigned)	> 10	> 10	> 10	74	–	–
CC#CCOc1ccc(SC(C(=O)NO)c2ccccc2)cc1 (configuration not stated)	> 10	> 10	> 10	14	–	–
CC#CCOc1ccc(S(=O)(=O)C(C(=O)NO)C2CCNCC2)cc1 (configuration not stated)	> 10	> 10	> 10	–	–	–
CC#CCOc1ccc(S(=O)(=O)C(C(=O)NO)C2CCOCC2)cc1 (configuration not stated)	> 10	> 10	> 10	–	–	–
CC#CCOc1ccc(S(=O)(=O)C2(C(=O)NO)CCN(Cc3ccc(Br)cc3)CC2)cc1	–	–	3.37	–	–	–
CC#CCOc1ccc(SC2(C(=O)OCC)CCN(C(=O)OC(C)(C)C)CC2)cc1	–	–	–	0	–	inhibition [6]: 26%; inhibition [8]: 32%; inhibition [7]: 21%; inhibition [9]: 67%
CC#CCOc1ccc(S(=O)(=O)C(C(=O)NO)C2CCN(C(=O)C3CC3)CC2)cc1 (configuration not stated)	> 10	> 10	> 10	71	0.054	–
CC#CCOc1ccc([S@@+]([O-])[C@@H](CCCCCC)C(=O)NO)cc1	1.5	0.9	3	67	0.004	–
CC#CCOc1ccc([S@+]([O-])[C@H](CCCCCC)C(=O)NO)cc1	1	0.15	3.2	35	0.012	–
CC#CCOc1ccc([S@@](=O)[C@H](C(=O)NO)c2ccc(OC)cc2)cc1	> 10	> 10	> 10	12	0.048	–
CCCCOc1ccc(S(=O)(=O)C2(C(=O)NO)CCN(Cc3ccc(Br)cc3)CC2)cc1	0.01	0.005	3.96	6	0.072	–
CC#CCOc1ccc(S(=O)(=O)C2(C(=O)NO)CCN(Cc3ccc(OC)cc3)CC2)cc1	–	–	–	–	–	inhibition in vivo at 100 mg/kg [10]: 24%; Activity [11]: inactive; inhibition in vivo at 100 mg/kg [12]: 91%
CC#CCOc1ccc([S+]([O-])C(C(=O)NO)c2ccc(OC)cc2)cc1 (single isomer, unassigned)	> 10	> 10	> 10	–	0.017	–
CC#CCOc1ccc(S(=O)(=O)C(C(=O)NO)C2CCSCC2)cc1 (configuration not stated)	> 10	> 10	> 10	15	0.113	–
CC#CCOc1ccc(S(=O)(=O)C2(C(=O)NO)CCN(Cc3ccccc3)CC2)cc1	–	–	2.64	–	–	–
COc1ccc(S(=O)(=O)C2(C(=O)NO)CCN(Cc3ccc(Br)cc3)CC2)cc1	–	–	–	0	–	–
CC#CCOc1ccc(S(=O)(=O)C(CCCCCC)C(=O)NO)cc1 (configuration not stated)	2.5	0.5	> 10	6	0.075	–
CC#CCOc1ccc([S@@](=O)[C@H](C(=O)NO)c2ccccc2)cc1	> 10	> 10	> 10	4	0.074	–

SMILES	IC50 [1] [µM]	IC50 [2] [µM]	IC50 [3] [µM]	inhibition at 3 µM [4] [%]	IC50 [5] [µM]	other results
C#CCOc1ccc(S(=O)(=O)C2(C(=O)NO)CCN(Cc3ccccc3)CC2)cc1	0.018	0.007	0.096	0	0.069	–
CC#CCOc1ccc(SC(C(=O)NO)C(C)C)cc1 (configuration not stated)	> 10	> 10	> 10	13	–	–
CC#CCOc1ccc(SC(C(=O)NO)C2CCCCC2)cc1 (configuration not stated)	3	2	> 10	5	–	–
CCC#CCOc1ccc(S(=O)(=O)C2(C(=O)NO)CCN(Cc3ccc(Br)cc3)CC2)cc1	–	–	–	0	–	inhibition [6]: 51%; inhibition [8]: 40%; inhibition [7]: 41%
CC#CCOc1ccc(S(=O)(=O)N2CCSC(C)(C)[C@@H]2C(=O)NO)cc1	–	–	–	–	–	inhibition in vivo at 10 mg/kg [13]: 80%; Activity [14]: inactive
CC#CCOc1ccc(S(=O)(=O)C(C(=O)NO)c2ccccc2)cc1 (configuration not stated)	0.124	0.068	4.57	68	0.094	–
CC#CCOc1ccc(SC(CCCCCC)C(=O)NO)cc1 (configuration not stated)	–	–	> 10	5	–	–
CC#CCOc1ccc(SC(C(=O)NO)c2ccc(OC)cc2)cc1 (configuration not stated)	> 10	> 10	> 10	3	–	–
O=C(NO)C1(S(=O)(=O)c2ccc(OCC#CCN3CCOCC3)cc2)CCN(Cc2ccc(Br)cc2)CC1	–	–	–	0	–	inhibition [6]: 16%; inhibition [8]: 63%; inhibition [7]: 20%
CC#CCOc1ccc(S(=O)(=O)C2(C(=O)NO)CCN(Cc3ccc(Cl)cc3)CC2)cc1	–	–	–	66	–	inhibition in vivo at 100 mg/kg [10]: 23%; inhibition [6]: 52%; inhibition [8]: 56%; Activity [11]: inactive; inhibition in vivo at 100 mg/kg [12]: 61%; inhibition [7]: 52%
C#CCOc1ccc(S(=O)(=O)C2(C(=O)NO)CCN(Cc3ccc(Br)cc3)CC2)cc1	0.006	0.003	–	7	–	–
CCCCCCC(Sc1ccc(OC)cc1)C(=O)NO (configuration not stated)	–	–	–	–	–	inhibition [6]: 9%; inhibition [8]: 55%; inhibition [7]: 67%
CC#CCOc1ccc(SC2(C(=O)NO)CCN(C(=O)OC(C)(C)C)CC2)cc1	–	–	–	0	–	inhibition [6]: 24%; inhibition [7]: 25%; inhibition [9]: 38%
CC#CCOc1ccc(S(=O)(=O)C(C(=O)NO)C(C)C)cc1 (configuration not stated)	1.26	0.107	5.14	–	–	–
CC#CCOc1ccc(S(=O)(=O)C(C(=O)NO)C2CCN(C(C)=O)CC2)cc1 (configuration not stated)	> 10	> 10	> 10	31	0.119	–
CCCCCC#CCOc1ccc(S(=O)(=O)C2(C(=O)NO)CCN(Cc3ccc(Br)cc3)CC2)cc1	–	–	–	0	–	inhibition [6]: 33%; inhibition [8]: 60%; inhibition [7]: 59%
CC#CCOc1ccc(S(=O)(=O)C(C(=O)NO)c2ccc(OC)cc2)cc1 (configuration not stated)	> 10	3.69	> 10	–	0.201	–
CC#CCOc1ccc([S@@+]([O-])[C@H](C(=O)NO)C(C)C)cc1	0.399	–	6.48	–	–	–
CC#CCOc1ccc(S(=O)(=O)C(C(=O)NO)C2CC[S+]([O-])CC2)cc1 (configuration not stated)	> 10	> 10	> 10	14	0.039	–
CCCCCC[C@@H](C(=O)NO)[S@+]([O-])c1ccc(OC)cc1 (relative stereo)	0.186	0.072	1.15	–	0.03	–
CCCCCC[C@@H](C(=O)NO)[S@@+]([O-])c1ccc(OC)cc1 (relative stereo)	0.148	0.018	1.51	–	0.375	–
